Source: paper PMC4235474 (Clinical Pharmacology : Advances and Applications, 2014)
Values joined by “and” are separate entries in the source; they are usually repeats but may differ in a detail not shown here. Equal entries are not always repeated. Where two headings read alike, the source gives them in different places. Marks after values point to notes of the source that are not given here.

Assays:
[1] = cited from earlier work; for fluctuation in mean concentrations / mean terminal half-life: apixaban 2.5 mg BID, multiple ascending dose study
[2] = cited from earlier work
[3] = Multiple-dose steady-state plasma pharmacokinetics; assay type: in vivo, healthy subjects (human); settings: for Coefficient of variation (intersubject variability) for exposure parameters (AUC0–24, Cmax, Cmin): apixaban 2.5 mg BID
[4] = molecular target: factor Xa (Bos taurus, UniProt P00743); experiment: Steady-state plasma anti-factor Xa activity; assay type: in vivo, healthy subjects (human); settings: for slope of concentration–AXA linear regression: AXA versus plasma concentration, P<0.0001 between drugs; for intercept in regression equation anti-FXa vs plasma concentration / slope in regression equation anti-FXa vs plasma concentration: Figure 4 regression equation; for AXA Tpeak median (min–max): time of peak anti-FXa activity, day 4 steady state; for AXA AUC(0–24) G mean (CV): 0 to 24 hours after morning dose, rivaroxaban 10 mg QD
[5] = test system: healthy subjects; experiment: Safety and tolerability; assay type: in vivo, human; settings: for deaths or serious AEs: during the study; for number of subjects reporting AEs: of 14 subjects; for tolerability: rivaroxaban 10 mg QD, apixaban 2.5 mg BID for 4 days
Summary of the method: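 Randomized open-label two-period crossover in healthy volunteers housed in a clinical unit. Each took two oral factor Xa inhibitors for 4 days: one at 2.5 mg twice daily, the other at 10 mg once daily. Physical exam, vital signs, 12-lead ECG and blood/urine labs were done at screening, before each period and at discharge. AEs were monitored throughout, MedDRA-coded, and graded for severity, onset, drug relationship and outcome.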

[6] = VTEp patients; cited from earlier work
[7] = test system: prothrombin time; settings: at a concentration of 1,000 ng/mL; cited from earlier work
[8] = day 4 steady state, rivaroxaban 10 mg QD
[9] = day 4 steady state, rivaroxaban 10 mg QD, apixaban 2.5 mg BID oral, N=14

Sequence of factor Xa (P00743 234-492 limits assumed): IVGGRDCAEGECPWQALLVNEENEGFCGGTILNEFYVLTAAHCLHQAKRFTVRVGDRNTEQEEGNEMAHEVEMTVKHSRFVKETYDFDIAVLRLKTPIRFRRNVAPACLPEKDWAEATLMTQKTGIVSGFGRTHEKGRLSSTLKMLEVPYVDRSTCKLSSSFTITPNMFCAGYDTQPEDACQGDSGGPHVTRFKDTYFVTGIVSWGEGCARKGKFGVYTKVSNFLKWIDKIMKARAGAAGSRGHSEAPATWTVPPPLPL
Sequence of factor Xa (P00743 41-180 partner limits assumed): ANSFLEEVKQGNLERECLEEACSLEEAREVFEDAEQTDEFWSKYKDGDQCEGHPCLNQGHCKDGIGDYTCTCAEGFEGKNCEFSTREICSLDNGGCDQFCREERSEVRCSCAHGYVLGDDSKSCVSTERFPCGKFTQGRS

## COc1ccc(-n2nc(C(N)=O)c3c2C(=O)N(c2ccc(N4CCCCC4=O)cc2)CC3)cc1 [Apixaban, apixaban]
[1]; BID dosing
  time to steady state: 2 to 3 days
[1]; Japanese subjects
  fluctuation in mean concentrations: ~ 4.2
  mean terminal half-life: 9.7 h
[1]; Western subjects
  fluctuation in mean concentrations: ~ 3.0
  mean terminal half-life: 8.1 h
[1]
  terminal half-life: ~ 12 hours
  time to maximal plasma concentrations after administration: ~ 3 hours
[1]; following BID dosing
  accumulation: < 2 fold
[1]; not significantly influenced by dose or meals
  bioavailability: ~ 50%
[2]
  Protein binding: ~ 87%
[3]; after last dose on day 4 (apixaban: evening dose; rivaroxaban: morning dose), N=14
  T1/2 Mean (SD), terminal half-life: 8.65 (2.19) ^* h
[3]; [8]
  Coefficient of variation (intersubject variability) for exposure parameters (AUC0–24, Cmax, Cmin): 20%–24%
[3]; [9]
  Cmax G mean (%CV): 80.5 (23) ng/mL
[3]; human, plasma, oral
  Tmax: 2 h
[3]; human, plasma, oral, 2.5 mg
  AUC(0-t): 527 ng·h/mL
[4]; 0 to 12 hours after morning dose, day 4, apixaban 2.5 mg BID, N=14
  AXA AUC(0–12) G mean (CV): 7.42 (21) IU · h/mL
[4]
  slope of concentration–AXA linear regression: 0.0134 IU/ng
  intercept in regression equation anti-FXa vs plasma concentration: 0.02753
  slope in regression equation anti-FXa vs plasma concentration: 0.01342
[4]; determined after evening dose on day 4, apixaban 2.5 mg BID
  AXA T1/2 Mean (SD): 8.9 h and 8.91 (2.46) ^‡ h
[4]; N=14
  AXA Tpeak median (min–max): 2.00 (1.00–3.00) h
[4]; N=14, listed as apixaban
  AXA Tpeak median (min–max): 2 h
[5]
  deaths or serious AEs: No deaths or serious AEs
  number of subjects reporting AEs: eight
  tolerability: well-tolerated

## O=C(NC[C@H]1CN(c2ccc(N3CCOCC3=O)cc2)C(=O)O1)c1ccc(Cl)s1 [Rivaroxaban, rivaroxaban]
[1]
  terminal half-life: ~ 10 hours
  time to maximal plasma concentrations after administration: ~ 3 hours
[1]; depending on dose and administration with a meal
  bioavailability: 66%–100%
[1]; following QD administration
  accumulation: does not show appreciable accumulation
[1]; rivaroxaban 5 mg QD, healthy subjects
  half-life: 8.4 h
[2]
  Protein binding: ~ 93%
[3]; daily AUC
  AUC0–24 at steady state, rivaroxaban higher than apixaban: ~ 17%
[3]; day 4
  Cmax, rivaroxaban relative to apixaban (higher): ~ 2 fold
  Cmin, rivaroxaban lower than apixaban: ~ 40%
[3]; [8]
  Coefficient of variation (intersubject variability) for exposure parameters (AUC0–24, Cmax, Cmin): 29%–46%
[3]; [9]
  Cmin G mean (%CV): 10.1 (39) ng/mL
[3]; geometric mean ratio, 90% CI: 2.82–4.61
  Cmax/Cmin ratio, rivaroxaban relative to apixaban: 3.6 fold
[6]
  Cmax/Cmin ratio: ~ 7
[7]
  effect in the prothrombin time assay: greater effect than apixaban
[4]; day 4, apixaban 2.5 mg BID, N=14
  AXA AUC(0–24) G mean (CV): 17.8 (29) IU · h/mL
[4]; day 4, apixaban 2.5 mg BID, N=14, listed as rivaroxaban
  AXA AUC(0–24) G mean (CV): 17.8 IU · h/mL
[4]
  slope of concentration–AXA linear regression: 0.0172 IU/ng
  intercept in regression equation anti-FXa vs plasma concentration: −0.03215
  slope in regression equation anti-FXa vs plasma concentration: 0.01719
[4]; geometric mean
  AXA AUC(0–24), rivaroxaban higher than apixaban: ~ 34%
[4]; steady state
  AXA AUC(0–24), rivaroxaban relative to apixaban (higher): ~1.3 fold
  Peak AXA, rivaroxaban relative to apixaban (higher): ~ 2.5 fold
  trough AXA, rivaroxaban lower than apixaban: ~ 30%
[4]; N=14
  AXA Tpeak median (min–max): 2.00 (1.00–3.00) h
[4]; N=14, listed as rivaroxaban
  AXA Tpeak median (min–max): 2 h
[5]; after start of study medication, 14 subjects, all mild
  number of AEs reported: Twelve
[5]
  deaths or serious AEs: No deaths or serious AEs
  number of subjects reporting AEs: seven
  tolerability: well-tolerated
